The results in this text go back to ChEMBL document CHEMBL1147807, “Identification of 2-acylaminothiophene-3-carboxamides as potent inhibitors of FLT3” (Bioorg Med Chem Lett, 2006).

Experiment [1] addresses T1, Cytoplasmic tyrosine-protein kinase BMX (Homo sapiens) (UniProt P51813).
T1 sequence (whole entry): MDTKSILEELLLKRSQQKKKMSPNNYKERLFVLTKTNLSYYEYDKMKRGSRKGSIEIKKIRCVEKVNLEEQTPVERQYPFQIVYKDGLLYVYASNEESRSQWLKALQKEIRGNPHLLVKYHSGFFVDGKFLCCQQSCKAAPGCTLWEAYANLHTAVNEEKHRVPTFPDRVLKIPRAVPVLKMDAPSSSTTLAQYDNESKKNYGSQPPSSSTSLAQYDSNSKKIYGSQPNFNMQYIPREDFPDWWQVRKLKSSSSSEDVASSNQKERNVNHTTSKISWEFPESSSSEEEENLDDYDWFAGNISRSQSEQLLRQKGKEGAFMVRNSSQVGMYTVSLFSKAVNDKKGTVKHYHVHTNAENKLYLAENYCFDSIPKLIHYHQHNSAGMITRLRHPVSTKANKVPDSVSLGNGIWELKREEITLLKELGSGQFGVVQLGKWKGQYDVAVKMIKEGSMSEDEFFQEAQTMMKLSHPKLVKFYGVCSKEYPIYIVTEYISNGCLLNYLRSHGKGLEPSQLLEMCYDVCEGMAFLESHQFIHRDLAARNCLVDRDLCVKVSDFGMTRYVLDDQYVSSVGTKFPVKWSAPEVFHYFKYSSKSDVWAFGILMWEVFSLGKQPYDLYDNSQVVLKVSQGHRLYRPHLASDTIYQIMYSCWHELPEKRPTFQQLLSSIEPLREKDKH
The experiment in a line: Inhibition of human Bmx kinase at 3 uM in presence of 10 uM ATP. In outline: (§1)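 Selectivity panel run at a single compound concentration of 3 µM with 10 µM ATP. Read-out is % inhibition of each kinase. Values are averages of duplicate experiments.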

Experiment [2] deals with Tyrosine-protein kinase Lyn (Homo sapiens) (UniProt P07948). The experiment in a line: Inhibition of human Lyn at 3 uM in presence of 10 uM ATP. The gist of the method:
as §1

Experiment [3] addresses T2, Serine/threonine-protein kinase D1 (Homo sapiens) (UniProt Q15139).
T2 sequence (whole entry): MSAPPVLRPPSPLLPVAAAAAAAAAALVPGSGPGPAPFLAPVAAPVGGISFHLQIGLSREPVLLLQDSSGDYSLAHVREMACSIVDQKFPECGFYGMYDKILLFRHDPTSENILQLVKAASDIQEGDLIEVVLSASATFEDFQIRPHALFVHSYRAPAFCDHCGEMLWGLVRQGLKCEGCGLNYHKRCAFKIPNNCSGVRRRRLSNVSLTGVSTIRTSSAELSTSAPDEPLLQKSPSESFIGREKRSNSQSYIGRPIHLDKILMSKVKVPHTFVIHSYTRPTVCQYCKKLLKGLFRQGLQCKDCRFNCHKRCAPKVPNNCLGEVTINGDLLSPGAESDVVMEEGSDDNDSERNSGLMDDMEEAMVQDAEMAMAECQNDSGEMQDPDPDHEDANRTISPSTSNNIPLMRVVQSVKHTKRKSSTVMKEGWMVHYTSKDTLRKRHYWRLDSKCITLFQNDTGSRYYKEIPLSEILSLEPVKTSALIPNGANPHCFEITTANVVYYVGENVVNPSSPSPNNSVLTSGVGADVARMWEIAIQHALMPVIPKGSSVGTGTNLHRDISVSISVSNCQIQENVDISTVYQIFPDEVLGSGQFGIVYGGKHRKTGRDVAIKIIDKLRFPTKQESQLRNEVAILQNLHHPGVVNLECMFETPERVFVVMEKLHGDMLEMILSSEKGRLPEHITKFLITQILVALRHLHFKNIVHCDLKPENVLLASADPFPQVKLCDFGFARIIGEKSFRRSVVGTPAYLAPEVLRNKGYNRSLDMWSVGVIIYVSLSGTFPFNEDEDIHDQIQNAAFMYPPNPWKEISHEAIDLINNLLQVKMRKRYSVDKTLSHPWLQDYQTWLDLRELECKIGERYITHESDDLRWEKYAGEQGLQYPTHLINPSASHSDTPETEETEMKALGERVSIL
The experiment in a line: Inhibition of human PKC mu at 3 uM in presence of 10 uM ATP. The gist of the method: as §1

In experiment [4] the target is T3, Serine/threonine-protein kinase D2 (Homo sapiens) (UniProt Q9BZL6).
T3 sequence (whole entry): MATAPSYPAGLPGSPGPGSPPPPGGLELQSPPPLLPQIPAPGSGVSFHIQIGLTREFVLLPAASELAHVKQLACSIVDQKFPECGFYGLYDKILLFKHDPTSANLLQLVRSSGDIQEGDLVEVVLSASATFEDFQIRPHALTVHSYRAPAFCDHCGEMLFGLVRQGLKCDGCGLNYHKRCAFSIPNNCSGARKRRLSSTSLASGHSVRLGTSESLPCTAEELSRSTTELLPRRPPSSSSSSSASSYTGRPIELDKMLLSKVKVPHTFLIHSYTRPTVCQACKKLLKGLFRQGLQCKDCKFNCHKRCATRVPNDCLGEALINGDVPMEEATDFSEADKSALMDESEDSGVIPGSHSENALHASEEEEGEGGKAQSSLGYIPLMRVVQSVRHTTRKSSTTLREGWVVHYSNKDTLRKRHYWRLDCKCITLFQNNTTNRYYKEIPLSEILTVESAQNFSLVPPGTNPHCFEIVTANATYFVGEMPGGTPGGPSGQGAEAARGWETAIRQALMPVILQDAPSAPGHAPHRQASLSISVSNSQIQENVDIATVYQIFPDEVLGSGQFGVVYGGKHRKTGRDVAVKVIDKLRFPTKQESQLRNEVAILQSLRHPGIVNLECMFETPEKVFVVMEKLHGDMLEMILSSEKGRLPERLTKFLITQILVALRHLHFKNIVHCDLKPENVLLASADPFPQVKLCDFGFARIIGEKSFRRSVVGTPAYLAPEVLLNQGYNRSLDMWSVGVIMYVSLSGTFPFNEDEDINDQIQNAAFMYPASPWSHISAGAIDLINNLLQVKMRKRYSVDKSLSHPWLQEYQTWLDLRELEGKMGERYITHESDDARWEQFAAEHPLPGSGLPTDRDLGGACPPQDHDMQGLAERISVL
The experiment in a line: Inhibition of human PKD2 at 3 uM in presence of 10 uM ATP. In outline: as §1

The structures appear in SMILES notation.

Chain of Tyrosine-protein kinase Lyn (Homo sapiens) (P07948 2-512 limits assumed): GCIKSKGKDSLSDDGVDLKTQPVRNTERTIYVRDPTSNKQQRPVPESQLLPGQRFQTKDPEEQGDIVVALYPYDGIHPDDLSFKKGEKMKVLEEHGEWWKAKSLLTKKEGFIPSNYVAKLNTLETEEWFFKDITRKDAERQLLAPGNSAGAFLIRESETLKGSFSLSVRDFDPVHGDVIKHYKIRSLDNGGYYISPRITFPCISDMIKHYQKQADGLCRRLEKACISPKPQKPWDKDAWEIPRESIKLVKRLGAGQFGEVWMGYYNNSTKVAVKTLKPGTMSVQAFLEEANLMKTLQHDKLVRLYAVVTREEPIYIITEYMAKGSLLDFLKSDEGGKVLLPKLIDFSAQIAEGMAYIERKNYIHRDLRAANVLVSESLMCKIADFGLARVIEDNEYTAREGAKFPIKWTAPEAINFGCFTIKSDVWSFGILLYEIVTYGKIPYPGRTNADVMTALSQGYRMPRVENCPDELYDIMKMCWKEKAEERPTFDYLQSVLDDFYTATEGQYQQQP

On to `COc1ccc(C(=O)Nc2sc3c(c2C(N)=O)CCCC3)cc1OC`, for which the inhibition is 9% in experiment [1], 21% in experiment [2], 3% in experiment [3] and -7% in experiment [4].

A word on the inhibition: it is the change of the read-out against control, counted positive when it falls.
